# Legend:
# Type in all cases: functional
# Staphylococcus aureus = test: Antibacterial activity against Staphylococcus aureus
# Outline: (§1)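 Broth microdilution MIC in Mueller Hinton broth, 96-well plates. Strains from departmental collection, kept on nutrient agar slants at 37 °C, purity checked before testing. Starting inoculum 1–5 · 10³ cells/ml. Plates incubated 24 h at 37 °C in a moist chamber, then absorbance read at 492 nm. MIC taken as 90% growth inhibition relative to growth control.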
# Enterococcus faecalis = test: Antibacterial activity against Streptococcus faecalis; outline: as §1
# Klebsiella pneumoniae = test: Antibacterial activity against Klebsiella pneumoniae; outline: as §1
# Escherichia coli = test: Antibacterial activity against Escherichia coli; outline: as §1
# Pseudomonas aeruginosa = test: Antibacterial activity against Pseudomonas aeruginosa; outline: as §1
Compound,MIC (Staphylococcus aureus) [µg/mL],MIC (Enterococcus faecalis) [µg/mL],MIC (Klebsiella pneumoniae) [µg/mL],MIC (Escherichia coli) [µg/mL],MIC (Pseudomonas aeruginosa) [µg/mL]
N#CC(CNC(=O)Nc1ccc(Cl)cc1Cl)C(O)c1ccccc1 (centres undefined),> 50,> 50,> 50,> 50,> 50
N#C/C(=C/c1ccccc1Cl)CNC(=O)Nc1ccc(Cl)cc1Cl,> 50,> 50,> 50,> 50,> 50
N#CC(CN(Cc1ccccc1)C(=O)Nc1ccc(Cl)cc1)C(O)c1ccccc1 (centres undefined),25,50,50,12.5,50
N#C/C(=C/c1cccs1)CNC(=O)Nc1ccc(Cl)cc1,> 50,> 50,> 50,> 50,> 50
N#C/C(=C/c1cccs1)CNC(=O)Nc1ccc(Cl)cc1Cl,> 50,> 50,> 50,> 50,> 50
N#C/C(=C/c1ccccc1Cl)CNC(=O)Nc1ccc(Cl)cc1,> 50,> 50,> 50,> 50,> 50
CCOc1ccc(NC(=O)N(Cc2ccccc2)CC(C#N)C(O)c2ccccc2Cl)cc1 (centres undefined),> 50,> 50,> 50,> 50,> 50
N#C/C(=C/c1ccc(Cl)c(Cl)c1)CNC(=O)Nc1ccc(Cl)c(Cl)c1,1.56,1.56,1.56,0.78,50
COC(c1ccccc1)C1CN(Cc2ccccc2)C(=O)N(c2ccc(Cl)c(Cl)c2)C1=N (centres undefined),1.56,3.12,3.12,1.56,50
N#C/C(=C/c1ccccc1Cl)CNC(=S)Nc1ccccc1,> 50,> 50,> 50,> 50,> 50
CC1(C)S[C@@H]2[C@H](NC(=O)[C@H](N)c3ccccc3)C(=O)N2[C@H]1C(=O)O [AMPICILLIN],0.09,0.02,0.01,,50
N#C/C(=C/c1ccccc1)CNC(=O)Nc1ccc(Cl)c(Cl)c1,> 50,> 50,> 50,> 50,> 50
Cc1ccc(NC(=O)NC/C(C#N)=C\c2ccccc2Cl)cc1Cl,> 50,> 50,> 50,> 50,> 50
N#C/C(=C/c1ccccc1)CNC(=O)Nc1ccc(Cl)cc1Cl,> 50,> 50,> 50,50,> 50
N#C/C(=C/c1ccccc1)CNC(=S)Nc1ccccc1,50,50,50,50,50
N#C/C(=C/c1ccc(Cl)c(Cl)c1)CNC(=O)Nc1ccc(Cl)cc1Cl,> 50,> 50,> 50,6.25,> 50
Nc1c(Cc2ccccc2)cnc(=S)n1-c1ccccc1,> 50,> 50,> 50,> 50,> 50
CCn1cc(C(=O)O)c(=O)c2cc(F)c(N3CCNCC3)cc21 [NORFLOXACIN],0.3,0.78,0.36,0.36,0.78
Nc1c(Cc2ccccc2Cl)cnc(=S)n1-c1ccccc1,> 50,25,> 50,> 50,> 50
N#CC(CN(Cc1ccccc1)C(=O)Nc1ccc(Cl)c(Cl)c1)C(O)c1ccccc1 (centres undefined),> 50,> 50,> 50,> 50,> 50
Cc1ccc(NC(=O)NC/C(C#N)=C\c2ccc(Cl)c(Cl)c2)cc1Cl,> 50,> 50,> 50,> 50,> 50
N#C/C(=C/c1ccc(Cl)c(Cl)c1)CNC(=S)Nc1ccccc1,1.56,3.12,3.12,1.56,25
COC(c1ccccc1)C(C#N)CN(Cc1ccccc1)C(=O)Nc1ccc(Cl)c(Cl)c1 (centres undefined),3.12,6.25,3.12,3.12,50
N#C/C(=C/c1ccc(Cl)c(Cl)c1)CNC(=O)Nc1ccc(Cl)cc1,> 50,> 50,> 50,> 50,> 50
N#C/C(=C/c1ccccc1Cl)CNC(=O)Nc1ccc(Cl)c(Cl)c1,> 50,> 50,> 50,1.56,> 50
GENTAMICIN SULFATE,6.25,0.78,0.78,0.02,25
N=C1CCNC(=O)N1c1ccc(Cl)cc1Cl,50,50,50,25,50

# Now from value to compound:
MIC (Staphylococcus aureus) [µg/mL],MIC (Enterococcus faecalis) [µg/mL],MIC (Klebsiella pneumoniae) [µg/mL],MIC (Escherichia coli) [µg/mL],MIC (Pseudomonas aeruginosa) [µg/mL],Compound
3.12,3.12,3.12,3.12,25,N=c1c(Cc2ccc(Cl)c(Cl)c2)c[nH]c(=O)n1-c1ccc(Cl)cc1Cl
> 50,50,50,> 50,> 50,Cc1ccc(-n2c(=O)[nH]cc(Cc3ccc(Cl)c(Cl)c3)c2=N)cc1Cl
50,50,50,50,50,N=c1c(Cc2ccccc2)c[nH]c(=O)n1-c1ccc(Cl)c(Cl)c1
50,50,> 50,50,50,Cc1ccc(-n2c(=O)[nH]cc(Cc3ccccc3Cl)c2=N)cc1Cl
> 50,> 50,> 50,> 50,> 50,N=c1c(Cc2cccs2)c[nH]c(=O)n1-c1ccc(Cl)cc1
> 50,> 50,> 50,> 50,> 50,N=c1c(Cc2ccc(Cl)c(Cl)c2)c[nH]c(=O)n1-c1ccc(Cl)cc1
> 50,50,> 50,50,> 50,N=c1c(Cc2ccccc2Cl)c[nH]c(=O)n1-c1ccc(Cl)c(Cl)c1
> 50,> 50,50,> 50,> 50,N=c1c(Cc2ccccc2Cl)c[nH]c(=O)n1-c1ccc(Cl)cc1Cl
> 50,25,50,> 50,> 50,Nc1c(Cc2ccc(Cl)c(Cl)c2)cnc(=S)n1-c1ccccc1
50,25,50,50,50,N=c1c(Cc2ccccc2)c[nH]c(=O)n1-c1ccc(Cl)cc1Cl
> 50,> 50,> 50,50,> 50,N=c1c(Cc2cccs2)c[nH]c(=O)n1-c1ccc(Cl)cc1Cl
25,25,50,25,50,N=c1c(Cc2ccc(Cl)c(Cl)c2)c[nH]c(=O)n1-c1ccc(Cl)c(Cl)c1
> 50,> 50,> 50,> 50,> 50,N=c1c(Cc2ccccc2Cl)c[nH]c(=O)n1-c1ccc(Cl)cc1
